Measured values as given in ChEMBL document CHEMBL1152317, “Hypoglycemic activity of extracts and compounds from the leaves of Hintonia standleyana and H. latiflora: potential alternatives to the use of the stem bark of these species” (2009).

Experiments:
Type in all cases: functional
Rattus norvegicus [1] = assay: Antihyperglycemic activity in streptozotocin-induced diabetic Wistar rat assessed as variation in glycemia at 10 mg/kg administered via intragastric route 7 days after streptozotocin challenge measured after 1.5 hrs of compound administration by glucose oxidase method relative to control
Procedure, shortened: (§1)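 Diabetes induced by single ip streptozotocin 50 mg/kg in 0.1 M citrate buffer pH 4.5; rats with glucose above 250 mg/dL after 7 days included. Rats 180–220 g, 6 per group. Test agent suspended in 0.05% Tween 80 in saline, given intragastrically; vehicle controls. Tail-vein blood sampled at 0 h and after dosing; glucometer reading; % change calculated from 0 h value.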

Rattus norvegicus [2] = assay: Antihyperglycemic activity in streptozotocin-induced diabetic Wistar rat assessed as variation in glycemia at 10 mg/kg administered via intragastric route 7 days after streptozotocin challenge measured after 7 hrs of compound administration by glucose oxidase method relative to control; procedure, shortened: as §1
Rattus norvegicus [3] = assay: Hypoglycemic activity in normal Wistar rat assessed as variation in glycemia at 10 mg/kg administered via intragastric route after 9 hrs by glucose oxidase method relative to control
Procedure, shortened: (§2)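 Normoglycemic rats (180–220 g), 6 per group, standard pellet diet and water ad libitum. Test agent was suspended in 0.05% Tween 80 in saline and given by gavage. Controls got vehicle at 0.5 mL/100 g. Tail-incision blood was sampled at 0 h and after dosing and read by glucometer. Glycemia change was expressed as % of the 0 h value; ANOVA with Dunnett's test versus vehicle.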

Rattus norvegicus [4] = assay: Antihyperglycemic activity in streptozotocin-induced diabetic Wistar rat assessed as variation in glycemia at 10 mg/kg administered via intragastric route 7 days after streptozotocin challenge measured after 3 hrs of compound administration by glucose oxidase method relative to control; procedure, shortened: as §1
Rattus norvegicus [5] = assay: Hypoglycemic activity in normal Wistar rat assessed as variation in glycemia at 10 mg/kg administered via intragastric route after 1.5 hrs by glucose oxidase method relative to control; procedure, shortened: as §2
Rattus norvegicus [6] = assay: Antihyperglycemic activity in streptozotocin-induced diabetic Wistar rat assessed as variation in glycemia at 10 mg/kg administered via intragastric route 7 days after streptozotocin challenge measured after 9 hrs of compound administration by glucose oxidase method relative to control; procedure, shortened: as §1
Rattus norvegicus [7] = assay: Antihyperglycemic activity in streptozotocin-induced diabetic Wistar rat assessed as variation in glycemia at 10 mg/kg administered via intragastric route 7 days after streptozotocin challenge measured after 5 hrs of compound administration by glucose oxidase method relative to control; procedure, shortened: as §1
Rattus norvegicus [8] = assay: Hypoglycemic activity in normal Wistar rat assessed as variation in glycemia at 10 mg/kg administered via intragastric route after 3 hrs by glucose oxidase method relative to control; procedure, shortened: as §2
Rattus norvegicus [9] = assay: Hypoglycemic activity in normal Wistar rat assessed as variation in glycemia at 10 mg/kg administered via intragastric route after 5 hrs by glucose oxidase method relative to control; procedure, shortened: as §2
Rattus norvegicus [10] = assay: Hypoglycemic activity in normal Wistar rat assessed as variation in glycemia at 10 mg/kg administered via intragastric route after 7 hrs by glucose oxidase method relative to control; procedure, shortened: as §2

Structure (SMILES) | Activity (Rattus norvegicus [1]) [%] | Activity (Rattus norvegicus [2]) [%] | Activity (Rattus norvegicus [3]) [%] | Activity (Rattus norvegicus [4]) [%] | Activity (Rattus norvegicus [5]) [%] | Activity (Rattus norvegicus [6]) [%] | Activity (Rattus norvegicus [7]) [%] | Activity (Rattus norvegicus [8]) [%] | Activity (Rattus norvegicus [9]) [%] | Activity (Rattus norvegicus [10]) [%]
CC(=O)OC[C@H]1O[C@@H](Oc2cc(O)cc3oc(=O)cc(-c4ccc(O)c(O)c4)c23)[C@H](O)[C@@H](O)[C@H]1O | -5 | -34.7 | -30.6 | -20.7 | -9.2 | -37.2 | -29.5 | -29.9 | -28.6 | -25
CC(=O)OC[C@H]1O[C@@H](Oc2cc(O)cc3oc(=O)cc(-c4ccc(O)cc4)c23)[C@H](O)[C@@H](O)[C@H]1O | -11 | -25.2 | -24 | -24.9 | -10.3 | -27.1 | -22.7 | -17.8 | -20.9 | -27.2
COc1ccc(Cl)cc1C(=O)NCCc1ccc(S(=O)(=O)NC(=O)NC2CCCCC2)cc1 [GLYBURIDE] | -13.7 | -35.2 | -37.1 | -35.5 | -8.4 | -36.7 | -35.9 | -30.1 | -47.6 | -41.8
